Measured values taken from ChEMBL document CHEMBL4138257, “Long-Lasting and Fast-Acting in Vivo Efficacious Antiplasmodial Azepanylcarbazole Amino Alcohol” (ACS Med Chem Lett, 2017).
≈ marks a conversion by molar mass, not a printed value. Calls of active or inactive are those of the source. The calls are words filed in the database; no cut-off is given here.

Tests used:
[1] = test system: Plasmodium falciparum; assay: Antiplasmodial activity against Plasmodium falciparum 3D7 infected in human erythrocytes engrafted in NOD-SCID IL-2Rgamma null mouse assessed as reduction in blood parasitemia administered as single dose via oral gavage […] by flow cytometry; type: functional; settings: 3D7, po
Method in brief: (§1)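 SCID mice engrafted with human erythrocytes, infected with P. falciparum 3D7; single oral dose of 1, 3, 10 or 30 mg·kg-1 given day 3 after infection. Parasitemia measured by flow cytometry, lower limit of quantification 0.01; vehicle group n=3; chloroquine positive control. ED90 and AUC_ED90 are taken as the reduction at day 7 after infection versus vehicle-treated mice.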

[2] = test system: Plasmodium falciparum; assay: Antiplasmodial activity against Plasmodium falciparum V1/S infected in human erythrocytes after 72 hrs by [3H]-hypoxanthine incorporation assay; type: functional, organism-based
[3] = test system: Plasmodium falciparum; assay: Antiplasmodial activity against Plasmodium falciparum 3D7A infected in red blood cells at 2 times EC90; type: functional, organism-based
[4] = Intrinsic clearance in rat microsomes assessed per mg protein; type: ADME, Microsome
[5] = Kinetic solubility of the compound in FeSSIF at pH 5 after 24 hrs by HPLC analysis; type: physicochemical; settings: read-out: Kinetic_solubility
[6] = test system: Plasmodium falciparum; assay: Antiplasmodial activity against Plasmodium falciparum TM90C2B infected in human erythrocytes after 72 hrs by [3H]-hypoxanthine incorporation assay; type: functional, organism-based
[7] = Ratio of drug uptake in human blood to plasma; type: ADME; settings: blood and plasma
[8] = Ratio of EC50 for Plasmodium falciparum FCB infected in human erythrocytes to EC50 for Plasmodium falciparum NF54 infected in human erythrocytes; type: functional
[9] = Ratio of EC50 for Plasmodium falciparum HB3 infected in human erythrocytes to EC50 for Plasmodium falciparum NF54 infected in human erythrocytes; type: functional
[10] = Ratio of EC50 for Plasmodium falciparum TM90C2B infected in human erythrocytes to EC50 for Plasmodium falciparum NF54 infected in human erythrocytes; type: functional
[11] = Fraction unbound in mouse plasma at 1000 ng/mL by LC-MS analysis; type: ADME, cell-free
[12] = Oral bioavailability in rat at 0.5 mg/kg measured for 14 days; type: ADME, organism-based; settings: in vivo
[13] = test system: Plasmodium falciparum; assay: Antiplasmodial activity against Plasmodium falciparum 3D7 infected in human erythrocytes engrafted in NOD-SCID IL-2Rgamma null mouse assessed as reduction in peripheral blood parasitemia administered as single dose via oral gavage measured on […] by flow cytometry; type: functional, organism-based; method in brief: as §1
[14] = Apparent permeability of the compound in human Caco2 cells at 20 uM after 4 hrs in presence of human plasma by LC-MS analysis; type: ADME, cell-based; settings: Caco-2
Method in brief: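 Caco-2 permeability measured with human plasma in both donor and acceptor compartments to reduce non-specific binding. Papp corrected for the unbound concentration under these conditions; efflux ratio also reported.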

[15] = test system: Plasmodium falciparum; assay: Antiplasmodial activity against Plasmodium falciparum NF54 infected in human erythrocytes after 72 hrs by [3H]-hypoxanthine incorporation assay; type: functional, organism-based
[16] = Octanol-phosphate buffer partition co-efficient, log D of the compound at pH 7.4 after 1 hr by HPLC analysis; type: physicochemical
[17] = test system: Plasmodium falciparum; assay: Antiplasmodial activity against Plasmodium falciparum 3D7A infected in red blood cells assessed as log reduction in parasite viability at 3 times EC50 after 48 hrs by [3H]-hypoxanthine incorporation assay; type: functional
Method in brief: (§2)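 In vitro parasite reduction ratio (PRR) assay on P. falciparum 3D7A-infected erythrocytes exposed to drug at 10× or 3× EC50. Viability of treated parasites was measured by limiting serial dilution followed by monitoring of re-growth. Killing was expressed as log-unit reduction in viable parasites after 48 h.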

[18] = test system: Plasmodium falciparum; assay: Antiplasmodial activity against schizont stage of Plasmodium falciparum 3D7A infected in red blood cells assessed as reduction in parasite viability at 3 to 10 times EC50 after 48 hrs by [3H]-hypoxanthine incorporation assay relative to ring stage; type: functional
[19] = Tmax in CD1 mouse at 0.5 mg/kg, po measured for 14 days; type: ADME, organism-based; settings: in vivo
Method in brief: (§3)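 Single po administration, mouse dose 0.5 mg·kg-1; plasma concentrations followed to obtain Cmax time and half-life. Bioavailability derived against single iv dosing.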

[20] = test system: Plasmodium falciparum; assay: Antiplasmodial activity against Plasmodium falciparum K1 infected in human erythrocytes after 72 hrs by [3H]-hypoxanthine incorporation assay; type: functional, organism-based
[21] = Kinetic solubility of the compound in PBS at pH 7.4 after 24 hrs by HPLC analysis; type: physicochemical; settings: read-out: Kinetic_solubility
[22] = Half life in CD1 mouse at 0.5 mg/kg, po measured for 14 days; type: ADME, organism-based; settings: in vivo; method in brief: as §3
[23] = test system: Plasmodium falciparum; assay: Antiplasmodial activity against Plasmodium falciparum 3D7 infected in human erythrocytes engrafted in NOD-SCID IL-2Rgamma null mouse assessed as reduction in blood parasitemia at 10 to 30 mg/kg, po administered as single dose via gavage measured on day 4 post treatment by flow cytometry; type: functional, organism-based
Method in brief: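 Human-erythrocyte-engrafted SCID mice infected with P. falciparum 3D7 received one oral dose (1, 3, 10 or 30 mg·kg-1) on day 3 post-infection. Parasitemia was followed by flow cytometry, with a quantification limit of 0.01; vehicle controls n=3.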

[24] = Oral bioavailability in CD1 mouse at 0.5 mg/kg measured for 14 days; type: ADME, organism-based; settings: in vivo; method in brief: as §3
[25] = test system: Plasmodium falciparum; assay: Antiplasmodial activity against Plasmodium falciparum D6 infected in human erythrocytes after 72 hrs by [3H]-hypoxanthine incorporation assay; type: functional, organism-based
[26] = Fraction unbound in human plasma at 1000 ng/mL by LC-MS analysis; type: ADME, cell-free
[27] = test system: Plasmodium falciparum; assay: Antiplasmodial activity against Plasmodium falciparum 3D7A infected in red blood cells assessed as log reduction in parasite viability at 10 times EC50 after 48 hrs by [3H]-hypoxanthine incorporation assay; type: functional; method in brief: as §2
[28] = Clearance in CD1 mouse at 0.2 mg/kg, iv measured for 14 days; type: ADME, organism-based; settings: in vivo
Method in brief: (§4)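 Single iv administration, mouse dose 0.2 mg·kg-1. CL reported in L/h/kg and as % liver blood flow; Vss in L/kg.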

[29] = Fraction unbound in rat plasma at 1000 ng/mL by LC-MS analysis; type: ADME, cell-free
[30] = Intrinsic clearance in mouse microsomes assessed per mg protein; type: ADME, Microsome
[31] = Kinetic solubility of the compound in FaSSIF at pH 6.5 after 24 hrs by HPLC analysis; type: physicochemical; settings: read-out: Kinetic_solubility
[32] = test system: Plasmodium falciparum; assay: Antiplasmodial activity against Plasmodium falciparum Dd2 infected in human erythrocytes after 72 hrs by [3H]-hypoxanthine incorporation assay; type: functional, organism-based
[33] = Half life in dog at 0.5 mg/kg, po measured for 14 days; type: ADME, organism-based, Canis lupus familiaris; settings: in vivo; method in brief: as §3
[34] = Ratio of EC50 for Plasmodium falciparum 7G8 infected in human erythrocytes to EC50 for Plasmodium falciparum NF54 infected in human erythrocytes; type: functional
[35] = target: Voltage-gated inwardly rectifying potassium channel KCNH2 (Homo sapiens, UniProt Q12809); assay: Inhibition of human ERG
[36] = Intrinsic clearance in dog microsomes assessed per mg protein; type: ADME, Canis lupus familiaris, Microsome
[37] = Half life in rat at 0.5 mg/kg, po measured for 14 days; type: ADME, organism-based; settings: in vivo
[38] = Ratio of EC50 for Plasmodium falciparum D6 infected in human erythrocytes to EC50 for Plasmodium falciparum NF54 infected in human erythrocytes; type: functional
[39] = Volume of distribution at steady state in CD1 mouse at 0.2 mg/kg, iv measured for 14 days; type: ADME, organism-based; settings: in vivo, read-out: Vdss; method in brief: as §4
[40] = Ratio of EC50 for Plasmodium falciparum Dd2 infected in human erythrocytes to EC50 for Plasmodium falciparum NF54 infected in human erythrocytes; type: functional
[41] = Efflux ratio of apparent permeability from basolateral to apical side over apical to basolateral side in human Caco2 cells at 20 uM after 4 hrs in presence of human plasma by LC-MS analysis; type: ADME, cell-based; settings: Caco-2
Method in brief: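 Caco-2 permeability was run with human plasma on both donor and acceptor sides to reduce non-specific binding. Apparent permeability (Papp, ×10^-6 cm/s) was corrected for the unbound concentration, and an efflux ratio was reported.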

[42] = Fraction unbound in dog plasma at 1000 ng/mL by LC-MS analysis; type: ADME, cell-free, Canis lupus familiaris
[43] = Clearance in dog at 0.2 mg/kg, iv measured for 14 days; type: ADME, organism-based, Canis lupus familiaris; settings: in vivo; method in brief: as §4
[44] = Intrinsic clearance in monkey microsomes assessed per mg protein; type: ADME, Macaca mulatta, Microsome; settings: rhesus monkey
[45] = Dissociation constant, pKa of the compound at pH 1.5; type: physicochemical
[46] = Intrinsic clearance in human microsomes assessed per mg protein; type: ADME, Microsome
[47] = test system: Plasmodium falciparum; assay: Antiplasmodial activity against Plasmodium falciparum FCB infected in human erythrocytes after 72 hrs by [3H]-hypoxanthine incorporation assay; type: functional, organism-based
[48] = Stability in human hepatocytes assessed as parent compound remaining after 5 hrs; type: ADME, cell-based, Hepatocyte; settings: read-out: Stability
Method in brief: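 Human hepatocyte incubation extended to 5 h; parent remaining and metabolite formation assessed.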

[49] = Lipophilicity, log P of the compound; type: physicochemical; settings: octanol/water
[50] = test system: Plasmodium falciparum; assay: Ratio of EC90 for Plasmodium falciparum NF54 infected in human erythrocytes to EC50 for Plasmodium falciparum NF54 infected in human erythrocytes; type: functional
[51] = Cmax in NOD-SCID IL-2Rgamma null mouse at 10 mg/kg measured up to 5 days; type: ADME, organism-based; set-up: dose 10 mg/kg; settings: in vivo
[52] = Ratio of EC50 for Plasmodium falciparum K1 infected in human erythrocytes to EC50 for Plasmodium falciparum NF54 infected in human erythrocytes; type: functional
[53] = test system: Plasmodium falciparum; assay: Antiplasmodial activity against Plasmodium falciparum 7G8 infected in human erythrocytes after 72 hrs by [3H]-hypoxanthine incorporation assay; type: functional, organism-based
[54] = test system: Plasmodium falciparum; assay: Antiplasmodial activity against Plasmodium falciparum HB3 infected in human erythrocytes after 72 hrs by [3H]-hypoxanthine incorporation assay; type: functional, organism-based
[55] = Protein binding in brain (unknown origin); type: ADME, tissue-based; settings: read-out: PB
[56] = Ratio of EC50 for Plasmodium falciparum V1/S infected in human erythrocytes to EC50 for Plasmodium falciparum NF54 infected in human erythrocytes; type: functional
[57] = Oral bioavailability in dog at 0.5 mg/kg measured for 14 days; type: ADME, organism-based, Canis lupus familiaris; settings: in vivo
[58] = Ratio of drug uptake in mouse blood to plasma; type: ADME; settings: blood and plasma

Voltage-gated inwardly rectifying potassium channel KCNH2, sequence (Q12809 whole entry): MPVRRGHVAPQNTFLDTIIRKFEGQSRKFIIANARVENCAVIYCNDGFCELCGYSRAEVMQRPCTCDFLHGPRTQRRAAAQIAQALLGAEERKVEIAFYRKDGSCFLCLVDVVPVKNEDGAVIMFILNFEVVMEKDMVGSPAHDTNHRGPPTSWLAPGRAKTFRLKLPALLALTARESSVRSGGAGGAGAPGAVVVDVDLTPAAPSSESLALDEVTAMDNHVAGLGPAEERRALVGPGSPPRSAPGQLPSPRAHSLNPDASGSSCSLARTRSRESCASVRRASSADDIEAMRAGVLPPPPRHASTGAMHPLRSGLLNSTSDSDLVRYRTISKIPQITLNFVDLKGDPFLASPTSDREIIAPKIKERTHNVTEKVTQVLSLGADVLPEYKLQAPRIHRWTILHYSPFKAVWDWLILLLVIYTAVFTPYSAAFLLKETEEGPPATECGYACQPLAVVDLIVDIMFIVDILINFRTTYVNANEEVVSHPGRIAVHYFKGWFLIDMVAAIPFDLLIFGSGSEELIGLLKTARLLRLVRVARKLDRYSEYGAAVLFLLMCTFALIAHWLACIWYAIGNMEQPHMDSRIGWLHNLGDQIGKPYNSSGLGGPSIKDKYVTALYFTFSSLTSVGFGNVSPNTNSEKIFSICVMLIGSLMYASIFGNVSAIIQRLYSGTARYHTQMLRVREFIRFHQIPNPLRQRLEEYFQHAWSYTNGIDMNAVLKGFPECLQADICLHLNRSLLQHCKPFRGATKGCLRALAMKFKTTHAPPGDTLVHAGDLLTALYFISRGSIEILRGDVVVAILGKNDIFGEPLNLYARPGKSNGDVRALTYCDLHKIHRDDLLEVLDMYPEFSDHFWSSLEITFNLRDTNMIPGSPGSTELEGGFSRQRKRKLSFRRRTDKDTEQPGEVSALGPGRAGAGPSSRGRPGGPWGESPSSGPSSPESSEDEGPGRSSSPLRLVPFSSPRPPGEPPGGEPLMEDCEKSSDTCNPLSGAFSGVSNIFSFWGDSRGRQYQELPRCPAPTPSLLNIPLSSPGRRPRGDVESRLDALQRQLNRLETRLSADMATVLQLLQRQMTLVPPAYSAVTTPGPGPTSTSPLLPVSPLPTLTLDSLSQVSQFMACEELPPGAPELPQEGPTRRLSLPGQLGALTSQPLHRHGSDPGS

CCN(CC)CCCC(C)Nc1ccnc2cc(Cl)ccc12 (stereo unspecified) [CHLOROQUINE]
ED50 [1]: 2.8 mg/kg

O[C@H]1CNCCC[C@@H]1n1c2ccc(C(F)(F)F)cc2c2cc(C(F)(F)F)ccc21
EC50 [2]: 1.3 nM | Activity [3]: Active | microsomal CLint [4]: < 10 µL/min/mg | solubility kinetic at 24 h [5]: 83.5 µg/mL (≈ 201 µM) | EC50 [6]: 3 nM | blood plasma ratio [7]: 1.5 | Ratio EC50 [8]: 1.3 | Ratio EC50 [9]: 0.9 | Ratio EC50 [10]: 1.2 | fraction unbound at 1000 ng/mL [11]: 0.026 | bioavailability [12]: 72% | AUCED90 [13]: 2.2 µg.hr/ml/day | Papp at 4 h, 20 µM [14]: 120 ×10⁻⁶ cm/s | fEC50 [15]: 0.17 nM | EC50 ([15]; Plasmodium falciparum, NF54): 2.4 nM | logD at 1 h [16]: 4.1 | FC [17]: 4.5 | fold change (FC) [18]: 2 | Tmax [19]: 6 h | EC50 [20]: 0.7 nM | ED90 [1]: 3.6 mg/kg | solubility kinetic at 24 h [21]: 1.5 µg/mL (≈ 3.6 µM) | half-life [22]: 86 h | Activity [23]: Active | bioavailability [24]: 97% | EC50 [25]: 3.4 nM | fraction unbound at 1000 ng/mL [26]: 0.035 | FC [27]: 4.8 | clearance [28]: 2.6 mL/min/kg | fraction unbound at 1000 ng/mL [29]: 0.025 | microsomal CLint [30]: < 10 µL/min/mg | solubility kinetic at 24 h [31]: 10 µg/mL (≈ 24 µM) | EC50 [32]: 3.2 nM | half-life [33]: 69 h | Ratio EC50 [34]: 0.2 | IC50 [35]: 1180 nM | microsomal CLint [36]: < 10 µL/min/mg | half-life [37]: 160 h | Ratio EC50 [38]: 1.4 | Vd [39]: 10 L/kg | Ratio EC50 [40]: 1.3 | efflux ratio at 4 h, 20 µM [41]: 0.8 | fraction unbound at 1000 ng/mL [42]: 0.013 | clearance [43]: 2.98 mL/min/kg | microsomal CLint [44]: < 10 µL/min/mg | pKa [45]: 8.05 | microsomal CLint [46]: < 10 µL/min/mg | EC50 [47]: 3 nM | remaining at 5 h [48]: 96% | logP [49]: 4.6 | fold change (FC) [50]: 2 | Cmax [51]: 1000 nM | Ratio EC50 [52]: 0.3 | EC50 [53]: 0.4 nM | EC50 [54]: 2.1 nM | fraction unbound [55]: < 0.001 | Ratio EC50 [56]: 0.5 | bioavailability [57]: 100% | blood plasma ratio [58]: 1.6

C1CCCNCC1 [AZEPANE]
pKa [45]: 8.05
